# Where a chain is given by its changes, count along the chain named.
# Columns and labels:
# Conditions in all cases: stereoisomer not certain
# [1] = target: T1, OR5K1 (Homo sapiens) (UniProt Q8NHB7)
# T1 sequence (whole entry): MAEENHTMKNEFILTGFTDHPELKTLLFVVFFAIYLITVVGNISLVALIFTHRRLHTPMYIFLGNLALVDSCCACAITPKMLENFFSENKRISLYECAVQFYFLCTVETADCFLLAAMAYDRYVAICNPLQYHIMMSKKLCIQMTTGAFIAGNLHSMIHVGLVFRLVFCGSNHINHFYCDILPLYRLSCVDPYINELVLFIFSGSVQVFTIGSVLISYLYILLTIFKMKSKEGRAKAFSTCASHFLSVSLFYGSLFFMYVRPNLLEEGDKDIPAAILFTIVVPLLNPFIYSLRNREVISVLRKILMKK
# Procedure, shortened: (§1)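 Assay methods differ from source to source, frequently being transient luciferase assays in mammalian cell lines. For each receptor–molecule pair, the label responsive (active) applies when the original authors judged the measured signal statistically different from baseline, and non-responsive (inactive) applies otherwise.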
# [2] = system: T2, OR5H2
# T2 sequence (whole entry): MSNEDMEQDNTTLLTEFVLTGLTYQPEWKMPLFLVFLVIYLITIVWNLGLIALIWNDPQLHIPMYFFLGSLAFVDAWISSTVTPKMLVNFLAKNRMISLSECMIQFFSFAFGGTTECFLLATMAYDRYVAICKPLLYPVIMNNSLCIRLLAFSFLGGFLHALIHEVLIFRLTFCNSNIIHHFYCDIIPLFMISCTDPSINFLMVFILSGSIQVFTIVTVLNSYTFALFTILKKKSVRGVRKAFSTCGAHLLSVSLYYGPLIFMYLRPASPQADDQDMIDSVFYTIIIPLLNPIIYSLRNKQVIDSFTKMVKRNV
# Procedure, shortened: as §1
# [3] = target: T3, OR5H6 (Homo sapiens) (UniProt Q8NGV6)
# T3 sequence (whole entry): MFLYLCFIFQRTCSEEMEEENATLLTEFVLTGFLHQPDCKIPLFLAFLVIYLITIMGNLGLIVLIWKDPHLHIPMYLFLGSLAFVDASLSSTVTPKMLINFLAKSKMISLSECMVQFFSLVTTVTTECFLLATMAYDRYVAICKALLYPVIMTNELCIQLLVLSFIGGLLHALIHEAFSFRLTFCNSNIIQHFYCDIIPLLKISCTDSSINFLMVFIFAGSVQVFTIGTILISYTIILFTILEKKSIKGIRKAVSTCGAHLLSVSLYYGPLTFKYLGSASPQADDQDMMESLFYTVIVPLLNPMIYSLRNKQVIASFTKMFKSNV
# Procedure, shortened: as §1
# [4] = target: T4, OR5J2 (Homo sapiens) (UniProt Q8NH18)
# T4 sequence (whole entry): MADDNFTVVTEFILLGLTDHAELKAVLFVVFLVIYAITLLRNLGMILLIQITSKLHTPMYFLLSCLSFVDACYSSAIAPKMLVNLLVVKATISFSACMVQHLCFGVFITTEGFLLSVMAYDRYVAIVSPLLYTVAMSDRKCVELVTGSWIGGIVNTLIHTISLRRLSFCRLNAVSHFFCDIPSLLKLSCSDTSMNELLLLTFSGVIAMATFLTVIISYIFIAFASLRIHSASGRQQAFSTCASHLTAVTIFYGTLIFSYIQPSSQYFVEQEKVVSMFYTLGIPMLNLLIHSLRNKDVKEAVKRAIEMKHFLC
# Procedure, shortened: as §1
# [5] = target: T5, OR5K2 (Homo sapiens) (UniProt Q8NHB8)
# T5 sequence (whole entry): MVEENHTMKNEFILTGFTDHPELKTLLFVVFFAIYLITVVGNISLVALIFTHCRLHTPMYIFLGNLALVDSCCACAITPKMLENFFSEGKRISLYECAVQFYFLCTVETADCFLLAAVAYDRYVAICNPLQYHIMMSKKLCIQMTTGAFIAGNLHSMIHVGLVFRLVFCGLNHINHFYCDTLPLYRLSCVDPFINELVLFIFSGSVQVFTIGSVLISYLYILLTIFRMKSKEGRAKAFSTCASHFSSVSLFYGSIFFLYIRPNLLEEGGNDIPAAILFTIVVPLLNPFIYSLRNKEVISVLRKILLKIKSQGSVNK
# Procedure, shortened: as §1
# [6] = target: OR5H8 (Homo sapiens) (UniProt P0DN80)
# Procedure, shortened: as §1
# [7] = target: T6, OR5I1 (Homo sapiens) (UniProt Q13606)
# T6 sequence (whole entry): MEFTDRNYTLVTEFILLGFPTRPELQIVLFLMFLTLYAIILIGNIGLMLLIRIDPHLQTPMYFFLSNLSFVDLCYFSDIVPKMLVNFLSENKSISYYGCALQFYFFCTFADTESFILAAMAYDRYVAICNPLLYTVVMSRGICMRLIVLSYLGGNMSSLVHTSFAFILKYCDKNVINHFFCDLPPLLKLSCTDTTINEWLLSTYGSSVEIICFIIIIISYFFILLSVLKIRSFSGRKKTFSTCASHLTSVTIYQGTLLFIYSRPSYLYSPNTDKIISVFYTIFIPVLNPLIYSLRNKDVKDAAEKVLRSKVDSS
# Procedure, shortened: as §1
# [8] = system: T7, OR5H1
# T7 sequence (whole entry): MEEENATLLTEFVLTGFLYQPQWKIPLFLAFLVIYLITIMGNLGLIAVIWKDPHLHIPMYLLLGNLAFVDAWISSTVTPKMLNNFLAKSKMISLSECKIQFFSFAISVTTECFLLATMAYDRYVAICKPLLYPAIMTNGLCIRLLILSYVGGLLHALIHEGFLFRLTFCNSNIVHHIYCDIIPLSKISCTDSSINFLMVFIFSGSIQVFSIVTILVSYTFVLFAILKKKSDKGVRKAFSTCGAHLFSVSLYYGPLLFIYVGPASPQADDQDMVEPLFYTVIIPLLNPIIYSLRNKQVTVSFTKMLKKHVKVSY
# Procedure, shortened: as §1
# [9] = system: T8, OR5K2 L197M
# T8 sequence (whole entry): T5 sequence (whole entry) with L197M
# Procedure, shortened: as §1
# Chain of OR5H8 (Homo sapiens) (P0DN80 whole entry): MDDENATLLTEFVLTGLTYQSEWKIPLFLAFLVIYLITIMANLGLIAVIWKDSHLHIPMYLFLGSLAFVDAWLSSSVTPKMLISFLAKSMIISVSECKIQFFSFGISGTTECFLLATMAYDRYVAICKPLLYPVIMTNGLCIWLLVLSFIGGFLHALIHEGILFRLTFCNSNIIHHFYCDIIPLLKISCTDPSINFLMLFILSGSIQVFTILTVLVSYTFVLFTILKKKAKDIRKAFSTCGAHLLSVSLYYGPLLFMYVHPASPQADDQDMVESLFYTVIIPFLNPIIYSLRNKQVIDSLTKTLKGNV
compound,measurement,setting,value
CSSSC,odorant receptor agonist call,[1],inactive
CCCCCC(=O)C(C)C(C)=O (centres undefined),odorant receptor agonist call,[2],inactive
same,odorant receptor agonist call,[3],inactive
same,odorant receptor agonist call,[4],inactive
same,odorant receptor agonist call,[1],inactive
same,odorant receptor agonist call,[5],inactive
CCCC(=O)OCC,odorant receptor agonist call,[1],inactive
CCOC(C)OCC,odorant receptor agonist call,[1],inactive
CCC=CCCC=O,odorant receptor agonist call,[1],inactive
CC(CO)CS (centres undefined),odorant receptor agonist call,[2],inactive
same,odorant receptor agonist call,[3],inactive
same,odorant receptor agonist call,[4],inactive
same,odorant receptor agonist call,[1],inactive
same,odorant receptor agonist call,[5],inactive
CCCCCC1CCC(=O)O1 (centres undefined),odorant receptor agonist call,[1],inactive
CCCCC1CCC(=O)O1 (centres undefined),odorant receptor agonist call,[1],inactive
CSCCC=O,odorant receptor agonist call,[1],inactive
CC(C)(S)CCOC=O,odorant receptor agonist call,[1],inactive
CC(=O)c1c(C)c([N+](=O)[O-])c(C(C)(C)C)c([N+](=O)[O-])c1C,odorant receptor agonist call,[2],inactive
same,odorant receptor agonist call,[3],inactive
same,odorant receptor agonist call,[6],inactive
same,odorant receptor agonist call,[7],inactive
same,odorant receptor agonist call,[4],inactive
same,odorant receptor agonist call,[5],inactive
SCc1cccs1,odorant receptor agonist call,[1],inactive
CCC=CCC=O,odorant receptor agonist call,[1],inactive
CCC1OC(C)=C(O)C1=O (centres undefined),odorant receptor agonist call,[8],inactive
same,odorant receptor agonist call,[2],inactive
same,odorant receptor agonist call,[3],inactive
same,odorant receptor agonist call,[7],inactive
same,odorant receptor agonist call,[4],inactive
same,odorant receptor agonist call,[1],inactive
same,odorant receptor agonist call,[5],inactive
same,odorant receptor agonist call,[9],inactive
CC1CCCCCCCCCCCCC(=O)C1 (centres undefined),odorant receptor agonist call,[2],inactive
same,odorant receptor agonist call,[3],inactive
same,odorant receptor agonist call,[6],inactive
same,odorant receptor agonist call,[7],inactive
same,odorant receptor agonist call,[4],inactive
same,odorant receptor agonist call,[5],inactive
CCCC(=O)C(C)CC (centres undefined),odorant receptor agonist call,[1],inactive
CCCCC1OC(=O)CC1C (centres undefined),odorant receptor agonist call,[1],inactive
CCCc1ccc(O)c(OC)c1,odorant receptor agonist call,[1],inactive
CCCCCCC=CCCC=O,odorant receptor agonist call,[2],inactive
same,odorant receptor agonist call,[3],inactive
same,odorant receptor agonist call,[7],inactive
same,odorant receptor agonist call,[4],inactive
same,odorant receptor agonist call,[1],inactive
same,odorant receptor agonist call,[5],inactive
same,odorant receptor agonist call,[9],inactive
C=C1CCC2CC1C2(C)C (centres undefined),odorant receptor agonist call,[1],inactive
CCC1OC(=O)C(O)=C1C (centres undefined),odorant receptor agonist call,[8],inactive
same,odorant receptor agonist call,[2],inactive
same,odorant receptor agonist call,[3],inactive
same,odorant receptor agonist call,[7],inactive
same,odorant receptor agonist call,[4],inactive
same,odorant receptor agonist call,[1],inactive
same,odorant receptor agonist call,[5],inactive
same,odorant receptor agonist call,[9],inactive
CCCCCCCC(=O)[O-].[H+],odorant receptor agonist call,[1],inactive
CCCCCC=O,odorant receptor agonist call,[1],inactive
CC1=NC(C)C(C)S1 (centres undefined),odorant receptor agonist call,[8],inactive
same,odorant receptor agonist call,[2],inactive
same,odorant receptor agonist call,[3],inactive
same,odorant receptor agonist call,[7],inactive
same,odorant receptor agonist call,[4],inactive
same,odorant receptor agonist call,[1],active
same,odorant receptor agonist call,[5],inactive
same,odorant receptor agonist call,[9],inactive
CCC(S)C(C)=O (centres undefined),odorant receptor agonist call,[1],inactive
CCC(S)C(C)CO (centres undefined),odorant receptor agonist call,[2],inactive
same,odorant receptor agonist call,[3],inactive
same,odorant receptor agonist call,[4],inactive
same,odorant receptor agonist call,[1],inactive
same,odorant receptor agonist call,[5],inactive
CCCSSSC,odorant receptor agonist call,[1],inactive
CCCCC=CC=CC=O,odorant receptor agonist call,[1],inactive
CC1=C(O)C(=O)C(C)O1 (centres undefined),odorant receptor agonist call,[8],inactive
same,odorant receptor agonist call,[2],inactive
same,odorant receptor agonist call,[3],inactive
same,odorant receptor agonist call,[7],inactive
same,odorant receptor agonist call,[4],inactive
same,odorant receptor agonist call,[1],inactive
same,odorant receptor agonist call,[5],inactive
same,odorant receptor agonist call,[9],inactive
CCCCCCO,odorant receptor agonist call,[1],inactive
CCC=CCCC=CC=O,odorant receptor agonist call,[1],inactive
CCCCCCCCCC(=O)OCC,odorant receptor agonist call,[1],inactive
CCCC=CC=O,odorant receptor agonist call,[1],inactive

# From the M2OR odorant receptor database
